Results of several laboratories.
Protocols differ between the studies behind these lines.

| SMILES | test | test system | setting | endpoint | value |
| --- | --- | --- | --- | --- | --- |
| CCCCCCCCNC(C)C(O)c1ccc(SC(C)C)cc1 (stereo not shown) | haemolysis | human | 50 µM, 3 h | haemolysis | > 18% |
| C[C@]1(O)CCCN(c2nc(Nc3ccc(S(=O)(=O)N[C@H]4CC[C@H](CN5CCN(c6ccc(C7CCC(=O)NC7=O)c(F)c6)CC5)CC4)cc3F)ncc2C(F)(F)F)C1 (stereo partly shown) |  | rat, plasma | intravenous, 2 mg/kg | clearance | 6 mL/min/kg |
| CC(C)[C@@H]1NC(=O)[C@@H](CCCNC(=N)N)NC(=O)[C@H]([C@@H](C)O)NC(=O)[C@@H](CCCCN)NC(=O)[C@H](Cc2ccccc2)NC(=O)[C@@H](Cc2ccccc2)NC1=O | haemolysis | human | 100 µM | haemolysis | < 10% |
| C[C@]1(O)CCCN(c2nc(Nc3ccc(S(=O)(=O)N[C@H]4CC[C@H](CN5CCN(c6ccc(C7CCC(=O)NC7=O)cc6F)CC5)CC4)cc3F)ncc2C(F)(F)F)C1 (stereo partly shown) |  | rat, plasma | intravenous, 2 mg/kg | clearance | 12 mL/min/kg |
| CCCc1nc2c(C)cc(-c3nc4ccccc4n3C)cc2n1Cc1ccc(-c2ccccc2C(=O)O)cc1 |  | male Sprague-Dawley rat, plasma | oral, 8 mg/kg, single dose | CL/F | 78 mL/min/kg |
| CO[C@H]1C[C@H](O[C@@H]2/C(C)=C/C[C@@H]3C[C@@H](C[C@]4(CC[C@H](C)[C@@H](C5CCCCC5)O4)O3)OC(=O)[C@@H]3C=C(C)/C(=N/O)[C@H]4OC/C(=C\C=C\[C@@H]2C)[C@]43O)O[C@@H](C)[C@@H]1O | haemolysis | human | 50 µM, 3 h | haemolysis | > 18% |
| CC(C)[C@@H]1NC(=O)[C@@H](CCCNC(=N)N)NC(=O)[C@H]([C@@H](C)O)NC(=O)[C@@H](C)NC(=O)[C@H](Cc2ccccc2)NC(=O)[C@@H](Cc2ccccc2)NC1=O | haemolysis | human | 100 µM | haemolysis | < 10% |
| C[C@H]1Oc2cc(cnc2N)-c2c(nn(C)c2C#N)CN(C)C(=O)c2ccc(F)cc21 |  | male Sprague-Dawley rat, plasma | oral, 50 mg/kg, single dose | CL/F | 16.7 mL/min/kg |
| CC(C)[C@H](N)C(=O)N[C@H](Cc1ccccc1)C(=O)N[C@@H](Cc1ccccc1)C(=O)N[C@H](CCCN)C(=O)N[C@H](C(=O)N[C@H](CCCNC(=N)N)C(=O)O)[C@@H](C)O | haemolysis | human | 100 µM | haemolysis | < 10% |
| C[C@]1(O)CCCN(c2nc(Nc3ccc(S(=O)(=O)N[C@@H]4CCN(CC5CCN(c6ccc(C7CCC(=O)NC7=O)cc6F)CC5)C[C@H]4F)cc3F)ncc2C(F)(F)F)C1 (stereo partly shown) |  | rat, plasma | intravenous, 2 mg/kg | clearance | 12 mL/min/kg |
